The results in this text go back to ChEMBL document CHEMBL4138179, “Design, synthesis and cytotoxic activity of N-Modified oleanolic saponins bearing A glucosamine” (Eur J Med Chem, 2018).

pIC50: −log10 of the molar value.

For data set [1], the system named is HL-60. Put plainly: Cytotoxicity against human HL60 cells assessed as cell growth inhibition after 48 hrs by MTT assay. Conditions: HL-60, 48 h; call rule not given here. In kind it is functional, cell-based. In outline: (§1)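 Cells from ATCC; HL-60 grown in IMDM, PC-3 in RPMI 1640, HT29 in DMEM, each with 10% FBS and penicillin/streptomycin, 37 °C, 5% CO2. Cells incubated without or with compound at the indicated concentrations and times. Mitochondrial MTT reduction read at 570 nm on a plate reader. IC50 given as mean ± SD of at least three independent experiments.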

A further data set has as its system PC-3. As to the kind of experiment: Cytotoxicity against human PC3 cells assessed as cell growth inhibition after 48 hrs by MTT assay. In kind it is functional, cell-based. The settings on record: PC-3, 48 h. A digest of the protocol: as §1
Another data set relates to HT-29. As to the kind of experiment: Cytotoxicity against human HT-29 cells assessed as cell growth inhibition after 48 hrs by MTT assay. The settings on record: HT-29, 48 h. Type of data set: functional, cell-based. A digest of the protocol: as §1
In general terms: Tetrazolium assays rely on reduction of a dye to a coloured formazan, in cell work by metabolically active cells.

Data set [2] in a line: Drug uptake in human HL60 cell membrane at 15 uM for 15 hrs by DBCO-488-based fluorescence confocal microscopy. The settings on record: hl-60, 15 h. In kind it is ADME, cell membranes. A digest of the protocol:
(§2)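 HL-60 cells treated with azido-bearing compound (15 μM, 15 h); DMSO-diluted control. Cells fixed in 99% alcohol, permeabilized with 0.1% Triton X-100 in PBS for 15 min, then washed. Copper-free labeling with DBCO-488 (2 μM) plus 0.5 mg/mL BSA in PBS for 6 h. RedDot2 nuclear and CellBrite Blue membrane counterstains; imaged by confocal fluorescence microscopy.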

The nature of data set [3]: Drug uptake in human HL60 cells at 15 uM for 15 hrs by DBCO-488 probe based fluorescence confocal microscopy. Type of data set: ADME, cell-based. The settings on record: hl-60, 15 h. In outline:
as §2

Data set [4] relates to HL-60. Put plainly: Induction of mitochondrial membrane depolarization in human HL60 cells after 24 hrs by JC-1 staining based flow cytometry. In kind it is functional, cell-based. In outline: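 HL-60 cells exposed to a range of compound concentrations under the MTT culture conditions, untreated control included. After 1 day, cells stained with JC-1 (final 2 μM) at 37 °C for 30 min, then harvested. Flow cytometry gives the percentage loss of mitochondrial membrane potential.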
In general terms: Flow cytometry measures light scatter and fluorescence of single cells or particles in a stream.

For orientation: pIC50 means −log10 of the IC50, conventionally taken in molar units. For `CC1(C)CC[C@]2(C(=O)O)CC[C@]3(C)C(=CC[C@@H]4[C@@]5(C)CC[C@H](O[C@@H]6O[C@H](CO)[C@@H](O)[C@H](O)[C@H]6NC(=O)CN=[N+]=[N-])C(C)(C)[C@@H]5CC[C@]43C)[C@@H]2C1`, the negative logarithm of the IC50 (pIC50) in the data set with HL-60 [1] was 5.04; in the data set with PC-3 it was 4.65; in the data set on HT-29, 4.64. Moreover, the Drug uptake result in data set [2] is “Active”.
For the molecule `C#CCCC(=O)N[C@H]1[C@H](O[C@H]2CC[C@]3(C)[C@H]4CC=C5[C@@H]6CC(C)(C)CC[C@]6(C(=O)O)CC[C@@]5(C)[C@]4(C)CC[C@H]3C2(C)C)O[C@H](CO)[C@@H](O)[C@@H]1O`, the negative logarithm of the IC50 (pIC50) was 4.97 with HL-60 [1], less than 4.52 in the data set with PC-3 and less than 4.52 in the data set with HT-29. For the same molecule, the Drug uptake result in data set [2] is on record as “Active”.
As for `CC1(C)CC[C@]2(C(=O)O)CC[C@]3(C)C(=CC[C@H]4C3(C)CC[C@H]3C(C)(C)[C@@H](O[C@@H]5O[C@H](CO)[C@@H](O)[C@H](O)[C@H]5NC(=O)CCc5cn(-c6cc7ccc(O)cc7oc6=O)nn5)CC[C@@]34C)[C@@H]2C1` (single isomer, unassigned), the Drug uptake entry in data set [3] was “Active”.
As for `CCCCCCC(=O)N[C@H]1[C@H](O[C@H]2CC[C@]3(C)[C@H]4CC=C5[C@@H]6CC(C)(C)CC[C@]6(C(=O)O)CC[C@@]5(C)[C@]4(C)CC[C@H]3C2(C)C)O[C@H](CO)[C@@H](O)[C@@H]1O`, the pIC50 in the data set on HL-60 [1] is 5.55; in the data set on PC-3, less than 4.52; with HT-29 it was less than 4.52. Further, the Activity entry with HL-60 [4] was “Dose-dependent effect”.
